# Assay outcomes as filed in PubChem BioAssay.
# Hits are enriched below; roughly 1.9% of the tested compounds scored in any of these assays.
# Efflux pump mplx: inhibitors of Candida efflux pumps in yeast, primary screen, S. cerevisiae, Nile Red, multiplex | 0.44% of 330,000 active | S. cerevisiae Candida pump triplex | inhibition, % at 10 µM;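 active means plate passing quality check with inhibition over a set limit, or well fluorescence over plate mean plus 4 SD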;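 further: Nile Red retained in pooled yeast measured as flow cytometry median fluorescence; 0% = buffer negative control and 100% = Enniatin B positive control; higher means more Nile Red kept so more efflux inhibition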
# ASAP1 inh: inhibitors of human ASAP1 ArfGAP activity, primary screen, biochemical, fluorescence polarization; Arf-GAP with SH3 domain, ANK repeat and PH domain-containing protein 1 (Homo sapiens), …; ASAP1-stimulated ARF1 GTP hydrolysis, GDP FP detection; inhibition, % at 16.5 µM; 0.19% of 360,000 active; AID 624377, 2012; in the data active means inhibition above about 25%;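 further: 0% = vehicle with enzyme and substrate and 100% = no enzyme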
# Target sequence (Q9ULH1 325-724 limits assumed): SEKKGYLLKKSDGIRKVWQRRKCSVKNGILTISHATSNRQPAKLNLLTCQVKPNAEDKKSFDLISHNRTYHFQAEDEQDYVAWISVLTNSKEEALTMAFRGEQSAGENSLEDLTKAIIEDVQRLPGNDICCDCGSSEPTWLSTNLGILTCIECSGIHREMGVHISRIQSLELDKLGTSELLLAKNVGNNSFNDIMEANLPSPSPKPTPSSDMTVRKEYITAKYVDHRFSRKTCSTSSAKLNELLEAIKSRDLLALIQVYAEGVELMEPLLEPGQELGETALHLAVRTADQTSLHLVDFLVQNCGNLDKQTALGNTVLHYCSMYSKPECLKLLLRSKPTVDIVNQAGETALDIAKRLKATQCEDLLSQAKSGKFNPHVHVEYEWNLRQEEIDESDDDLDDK
# Rtt109 Vps75: inhibitors of C. albicans Rtt109/Vps75 HAT, primary screen, biochemical, ThioGlo CoA-SH fluorescence, plate reader; purified Rtt109/Vps75, 4 h; inhibition, % at 34.9 µM; 0.16% of 330,000 active; AID 540336, 2011;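 active means inhibition of at least 50% in every replicate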
# FGF22 binding-1: binders of human FGF22 protein, primary screen, FGF22 synaptogenesis inhibitor project, biophysical, thermal shift, single point. Fibroblast growth factor 22 (Homo sapiens), Q9HCT0. recombinant FGF22 thermal shift, SYPRO orange fluorescence; percent of sucrose octasulfate shift, DMSO zero. activity (Tm shift, normalised), % at 9.99 µM. 1.5% of 340,000 active. AID 651658, 2012;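 active means mean Tm shift, scaled 0 neutral to 100 positive control, at about 1.3% or above, every replicate too, limit read from the data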
# Target sequence (Q9HCT0 whole entry, looked up): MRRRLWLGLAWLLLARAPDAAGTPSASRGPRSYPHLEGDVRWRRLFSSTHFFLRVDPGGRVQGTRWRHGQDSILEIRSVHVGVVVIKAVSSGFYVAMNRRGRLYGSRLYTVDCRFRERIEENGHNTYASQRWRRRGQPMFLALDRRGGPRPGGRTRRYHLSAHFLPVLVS
# ARFGAP1 inhibitor: inhibitors of rat ARFGAP1 GAP activity, primary screen, biochemical, fluorescence polarization, GDP tracer; ADP-ribosylation factor GTPase-activating protein 1 (Rattus norvegicus), Q62848; Arfgap1-stimulated ARF1 GTP hydrolysis, GDP FP detection; inhibition, % at 16.5 µM; 0.26% of 360,000 active; AID 651572, 2012;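 active means inhibition above a per-plate limit, mean inhibition of low control wells plus 3 SD, cut at about 25% in these data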;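 further: 0% = DMSO wells with enzyme and 100% = wells lacking Arfgap1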
# Target sequence (Q62848 1-136 limits assumed): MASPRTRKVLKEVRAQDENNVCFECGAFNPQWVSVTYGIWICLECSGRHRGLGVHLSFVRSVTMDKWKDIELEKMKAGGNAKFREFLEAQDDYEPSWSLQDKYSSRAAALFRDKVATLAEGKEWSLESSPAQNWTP
#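 Replicates: Single well per compound | Assay system: Truncated rat Arfgap1 GAP domain | Control set: No-Arfgap1 wells (100%) versus DMSO full-reaction wells (0%) | Times: Enzyme reaction 120 min at 25 °C after 20 min preincubation | Reagent: Human ARF1(Δ1-17)-GTP substrate | Measured by: Tracer-displacement fluorescence polarization with EDTA stop, 620/688 nm | Measure: Percent inhibition of Arfgap1-stimulated GTP hydrolysis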
# FGF22 binding-2: binders of human FGF22 protein, dose response, FGF22 synaptogenesis inhibitor project, biophysical, thermal shift, cherry-pick retest; 2% of 1,000 active; recombinant FGF22 thermal shift, SYPRO orange fluorescence; thermal shift activity, °C (ΔTm) at 38 µM; AID 720646, 2013; shares compounds with FGF22 binding-1;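 active means fitted rise in melting shift crosses a set limit at or below the top valid dose tested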
# TSA no protein: compound-only thermal shift signal without protein, dose response, artefact control for FGF22 binder project, biochemical, cherry-picked samples, RT-PCR instrument; shares compounds with FGF22 binding-1; compound-only SYPRO orange thermal shift counter-screen, no protein; AC50, µM (titrated, usually from 38 µM); 2% of 1,000 active;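 active means rising signal whose fitted curve reaches the 0.54 level within the top valid dose, showing a melting point, actives reach about 13 µM in these data; inactive means the rest, including activity in the opposite direction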; further: value is where the raw curve crosses a fixed level and not half-maximal
# * marks the source's active call; other numbers are inactive results; i = inactive; / = no result given; ! = not confirmed by another sample; [ ] = another dose, or the depositor's remark.
SMILES,Efflux pump mplx,ASAP1 inh,Rtt109 Vps75,FGF22 binding-1,ARFGAP1 inhibitor,FGF22 binding-2,TSA no protein
COc1ccc(C(=O)NCC(=O)N2CCC(C)CC2)cc1OC,-0.1,0.5,-8.2,/,13.0,/,/
C=CCN(C(=O)c1csnn1)C(C(=O)NC1CCCCC1)c1ccc(Cl)cc1 (stereo unspecified),0.5,-16.7,17.2,1.5*,3.8,-0.074,i
Cc1ccc(-c2nnn(CC(=O)NCCc3ccc4c(c3)OCO4)n2)cc1,0.2,-2.9,-2.8,8.9*,11.2,0.045,i
COc1ccc(CNC(=S)Nc2cc(C)cc(C)c2)cc1,0.0,-13.1,5.2,/,-0.3,/,/
COCCCN1C(=O)C(=O)/C(=C(/O)c2ccc(S(=O)(=O)N3CCCCC3)cc2)C1c1ccc(O)c(OC)c1 (stereo unspecified),-0.2,-4.1,-0.8,-0.1,8.0,/,/
N/C(=N\OC(=O)c1cccc(Cl)c1)c1ccccn1,0.0,-7.2,6.4,/,-10.2,/,/
CC(=O)N1[C@@H](CO)[C@@H]2c3ccccc3N(C(=O)c3ccc(F)cc3)C[C@@H]21,/,/,/,1.8*,/,0.108,i
Cc1ccc(NC(=O)c2ccccc2N(C)S(C)(=O)=O)cc1C,0.1,-5.5,6.0,/,-7.5,/,/
CC1CC2OC2CC1COC(=O)C1CC2OC2CC1C (stereo unspecified),/,10.5,10.1,0.1,7.3,/,/
O=[N+]([O-])c1ccc(/C=N/Nc2ccc3ccccc3c2)o1,-0.1,25.0*,26.3,2.1*,-4.5,-0.088,i
O=C(c1ccccc1)N1C[C@H]2[C@@H](c3ccccc31)[C@@H](CO)N2C(=O)c1ccccn1,/,/,/,-0.1,/,/,/
CN1C(=O)c2cc(NC(=O)c3cccc(F)c3)ccc2OC[C@@H]2O[C@H](CC(=O)NCC3CCCCC3)CC[C@@H]21,/,/,/,2.3*!,/,-0.163,i
Cc1cc(C([O-])=C(C(=S)Nc2ccccc2)[n+]2ccccc2)c(C)n1-c1ccccc1,/,6.7,-7.4,0.1,-7.0,/,/
CC(C)NC(=O)N1[C@H](CO)[C@H](c2ccccc2-c2ccc(F)cc2)[C@@H]1C#N,/,/,/,1.8*,/,0.224,i
CCC1(CC)N([O-])C(C)=C(c2ccccc2)[N+]1=O,-0.3,5.5,-4.9,/,-6.1,/,/
O=C(C[C@H]1CC[C@H]2[C@@H](COC[C@@H](O)CN2C(=O)C2CC2)O1)NCc1ccncc1,/,/,/,6.3*,/,0.012[42 µM],i
CC(C)C#Cc1ccc([C@H]2[C@H](CO)N3C(=O)CN(C(=O)C4CCCCC4)C[C@@H]23)cc1,/,/,/,1.6*,/,0.472,i
CCc1ccc(-c2cc(C(=O)N/N=C/c3ccccn3)[nH]n2)cc1,-0.1,12.7,-2.0,0.1,5.7,/,/
Cc1cc(NS(=O)(=O)c2ccc(NC(=O)c3ccc([N+](=O)[O-])s3)cc2)nc(C)n1,0.3,0.7,0.8,0.2,-6.0,/,/
Cc1noc(C)c1COc1cccc(C(=O)OCC(=O)NCCN2C(=O)CSC2=O)c1,0.1,1.5,-3.6,0.1,1.4,/,/
O=C1C2C3c4ccccc4C(c4ccccc43)[C@@H]2C(=O)N1c1ccccn1 (stereo partly specified),0.1,3.9,-7.2,-0.2,5.1,/,/
CCN(CC)c1ccc(/C=N/N2CCN(Cc3ccc(C)cc3)CC2)c(O)c1,0.0,/,11.1,0.1,/,/,/
Cc1ccc(-c2nc(-c3ccccn3)sc2CC(=O)O)cc1,0.0,-1.4,2.1,-0.2,4.0,/,/
CC(C)(C)c1ccc(C2CC2C(=O)N/N=C\c2ccc[nH]2)cc1 (stereo unspecified),0.1,-3.5,8.6,2.0*,7.5,-0.039,i
CCOc1ccc(NC(=O)CN(C)C(=O)CCCNC(=O)c2ccc(Cl)cc2)cc1OCC,/,-4.5,/,-0.3,7.9,/,/
SMILES,Efflux pump mplx,ASAP1 inh,Rtt109 Vps75,FGF22 binding-1,ARFGAP1 inhibitor,FGF22 binding-2,TSA no protein
CC(C)CC#Cc1cnc2c(c1)C(=O)N([C@@H](C)CO)C[C@H](C)[C@@H](CN(C)Cc1ccccn1)O2,/,/,/,1.6*,/,0.103,i
C[C@@H]1CN([C@H](C)CO)C(=O)Cc2cc(NC(=O)Nc3ccccc3)ccc2O[C@H]1CN(C)CC1CCCCC1,/,/,/,-0.1,/,/,/
COc1ccc(NC(=O)N(C)C[C@@H]2Oc3ccc(NC(=O)NC(C)C)cc3CC(=O)N([C@H](C)CO)C[C@@H]2C)cc1,0.1,2.6,3.0,14.8*!,-0.6,0.077,i
Cc1ccccc1C(=O)Nc1nnc(S(=O)(=O)N2CCCCC2)s1,-0.1,-8.5,7.3,16.9*,4.0,0.005,i
O=C1N=C(N2CCOCC2)S/C1=C\c1cccs1,-0.1,20.3,13.0,0.5,-7.8,/,/
CCOC(=O)C1(C)CCCN(C(=O)c2cccc(C#N)c2)C1 (stereo unspecified),/,4.6,/,2.0*,17.0,-0.038,i
CC(C)NC(=O)N(C)C[C@H]1Oc2ccc(NS(=O)(=O)c3ccc(F)cc3)cc2CC(=O)N([C@H](C)CO)C[C@@H]1C,/,/,/,-0.1,/,/,/
CC(=O)OC1(C(C)=O)CCC2C3CC4OC45CC(O)CCC5(C)C3CCC21C (stereo unspecified),/,-15.8,10.4,0.0,-12.4,/,/
Cc1cc(NC(=O)c2ccc(N3C(=O)CCC3=O)cc2)no1,0.1,-4.2,-2.4,/,3.3,/,/
O=C(c1cccc(F)c1)N1C[C@H]2[C@@H](c3ccccc31)[C@@H](CO)N2C(=O)c1ccccn1,/,/,/,3.3*,/,-0.048[42 µM],i
COc1ccc(S(=O)(=O)N2CCC3(CC2)OCCN3S(=O)(=O)c2ccc(C)cc2)cc1OC,0.0,-0.1,-6.5,-0.3,2.0,/,/
O=[N+]([O-])c1ccc(Cl)c(S(=O)(=O)Nc2ccc(S(=O)(=O)N3CCOCC3)cc2)c1,0.0,13.4,12.5,2.2*,-1.3,0.155,i
CCc1ccc(N2CC(C(=O)OCC(=O)Nc3ccc(C#N)cc3)CC2=O)cc1 (stereo unspecified),0.0,3.6,-8.7,1.6*,-1.5,0.06,i
O=C(C[C@H]1C(=O)N(C2CCCCC2)C[C@@H]1Cc1ccccc1)Nc1ccccc1,-0.1,-1.1,-4.2,-0.1,-4.0,/,/
CCN(CC)S(=O)(=O)c1ccc(N/N=C(\C)c2ccc(OC)cc2O)nc1,-0.3,10.8,10.5,1.4*,11.5,0.135,i
